# Legend:
# HeLa cells = test: Caspase activity assay with fluorogenic substrate Ac-DEVD-AMC in cell lysates; format: cell-based, human; conditions: HeLa cells treated with STS
# In short: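 HeLa cells were seeded at 0.3×10^6 per well in supplemented DMEM at 37 °C, 5% CO₂. […] Cells were lysed in hypotonic PIPES/NP-40 buffer pH 7.4 on ice. Lysate (20 μg protein) was incubated with 50 μM Ac-DEVD-AMC in 100 μL caspase buffer for 1 h at 37 °C. AMC fluorescence (ex 360/em 460) was converted to pmol by free-AMC standard curve; mean of three.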
# caspase-3 [1] = biological target: T1, caspase-3 (Homo sapiens, UniProt P42574); test: Biochemical inhibition assay, kinact/Ki with Ac-DEVD-AMC substrate
# T1 sequence (P42574 29-175 limits assumed): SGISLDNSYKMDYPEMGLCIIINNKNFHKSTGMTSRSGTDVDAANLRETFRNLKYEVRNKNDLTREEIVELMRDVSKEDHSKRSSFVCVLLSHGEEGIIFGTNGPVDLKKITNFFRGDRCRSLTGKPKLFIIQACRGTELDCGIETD
# T1 sequence (P42574 176-277 limits assumed): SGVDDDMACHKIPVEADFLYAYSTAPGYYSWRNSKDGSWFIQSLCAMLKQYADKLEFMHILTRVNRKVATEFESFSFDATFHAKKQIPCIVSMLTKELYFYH
# In short: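 Ac-DEVD-AMC was 50 µM final and inhibitor 20 to 80 nM final. Reference inhibitor Ac-ATS010-KE was run alongside. kinact/Ki was derived as for the AMAC assay.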
# caspase-3 [2] = biological target: T1, caspase-3; test: Biochemical inhibition assay, kinact/Ki with AMAC substrate; conditions: AMAC-substrates, N = 4
# In short: (§1)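 Continuous fluorogenic inactivation assay with Ac-DEVD-AMAC at 100 μM final. Final enzyme concentrations were 1 nM caspase-3 and 5 nM caspase-7. Enzyme was added to substrate plus inhibitor, and fluorescence (ex 320/em 460) was read immediately. Progress curves were fit to F = -[v₀(1-exp(-kobst))/kobs-Fmax] to give kinact and Ki.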
# caspase-9 = biological target: T2, caspase-9 (Homo sapiens, UniProt P55211); test: Biochemical inhibition assay, kinact/Ki with AMAC substrate; conditions: AMAC-substrates, N = 4
# T2 sequence (P55211 1-315 limits assumed): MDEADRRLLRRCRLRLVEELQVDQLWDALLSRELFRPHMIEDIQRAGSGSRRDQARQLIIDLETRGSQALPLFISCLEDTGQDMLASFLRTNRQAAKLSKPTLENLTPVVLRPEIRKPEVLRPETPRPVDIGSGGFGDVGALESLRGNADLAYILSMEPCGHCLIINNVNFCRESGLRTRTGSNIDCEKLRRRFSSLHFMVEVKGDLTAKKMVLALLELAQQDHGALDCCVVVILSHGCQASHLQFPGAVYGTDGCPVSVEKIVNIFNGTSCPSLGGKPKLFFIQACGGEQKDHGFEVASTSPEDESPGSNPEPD
# T2 sequence (P55211 331-416 limits assumed): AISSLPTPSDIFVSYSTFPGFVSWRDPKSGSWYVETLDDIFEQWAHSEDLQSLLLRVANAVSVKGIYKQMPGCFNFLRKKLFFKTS
# In short: (§2)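 Caspase-8 (25 nM), caspase-9 (100 nM) and caspase-10 (20 nM) used Ac-IETD-AMAC; caspase-9 and caspase-10 buffers also had 0.7 M sodium citrate. Caspase-6 (25 nM) used Ac-VEID-AMAC. Fluorescence (ex 320/em 460) was read immediately, and progress curves were fit for kinact and Ki.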
# caspase-7 = biological target: T3, caspase-7 (Homo sapiens, UniProt P55210); test: Biochemical inhibition assay, kinact/Ki with AMAC substrate; conditions: AMAC-substrates, N = 4
# T3 sequence (P55210 24-198 limits assumed): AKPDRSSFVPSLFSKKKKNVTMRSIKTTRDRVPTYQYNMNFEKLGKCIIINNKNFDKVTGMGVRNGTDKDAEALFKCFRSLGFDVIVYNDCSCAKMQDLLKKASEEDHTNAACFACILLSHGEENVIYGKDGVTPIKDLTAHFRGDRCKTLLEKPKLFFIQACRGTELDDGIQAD
# T3 sequence (P55210 207-303 limits assumed): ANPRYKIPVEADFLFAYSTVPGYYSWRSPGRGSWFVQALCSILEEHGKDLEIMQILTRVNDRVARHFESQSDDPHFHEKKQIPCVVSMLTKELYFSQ
# In short: as §1
# caspase-6 = biological target: T4, caspase-6 (Homo sapiens, UniProt P55212); test: Biochemical inhibition assay, kinact/Ki with AMAC substrate; conditions: AMAC-substrates, N = 4
# T4 sequence (P55212 24-179 limits assumed): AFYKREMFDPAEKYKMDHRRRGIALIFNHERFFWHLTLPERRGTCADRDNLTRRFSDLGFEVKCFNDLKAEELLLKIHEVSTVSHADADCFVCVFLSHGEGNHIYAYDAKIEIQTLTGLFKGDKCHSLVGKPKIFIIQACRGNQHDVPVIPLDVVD
# T4 sequence (P55212 194-293 limits assumed): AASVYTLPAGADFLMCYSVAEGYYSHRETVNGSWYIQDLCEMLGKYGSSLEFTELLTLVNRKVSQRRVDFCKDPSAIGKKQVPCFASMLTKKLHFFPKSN
# In short: as §2
# caspase-3 [3] = biological target: T1, caspase-3; conditions: ref Solania et al. [2019]; cited from earlier work
# caspase-10 = biological target: T5, caspase-10 (Homo sapiens, UniProt Q92851); test: Biochemical inhibition assay, kinact/Ki with AMAC substrate; conditions: AMAC-substrates, N = 4
# T5 sequence (Q92851 220-415 limits assumed): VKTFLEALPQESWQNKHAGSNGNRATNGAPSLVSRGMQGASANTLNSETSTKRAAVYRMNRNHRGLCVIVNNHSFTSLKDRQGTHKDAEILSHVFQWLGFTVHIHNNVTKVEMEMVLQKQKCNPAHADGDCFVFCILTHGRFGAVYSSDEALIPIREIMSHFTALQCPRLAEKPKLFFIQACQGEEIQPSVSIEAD
# T5 sequence (Q92851 416-521 limits assumed): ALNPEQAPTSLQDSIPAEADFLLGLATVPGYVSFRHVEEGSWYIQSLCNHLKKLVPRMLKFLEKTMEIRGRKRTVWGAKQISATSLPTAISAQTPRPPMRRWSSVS
# In short: as §2
# caspase-8 = caspase-8 (Homo sapiens, UniProt Q14790); test: as above; conditions: AMAC-substrates, N = 4
# Chain of caspase-8 (Q14790 217-374 limits assumed): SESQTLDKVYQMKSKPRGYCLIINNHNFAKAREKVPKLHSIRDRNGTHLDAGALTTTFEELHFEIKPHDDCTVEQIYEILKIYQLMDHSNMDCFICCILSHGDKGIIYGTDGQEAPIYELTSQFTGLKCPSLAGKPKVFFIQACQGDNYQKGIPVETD
# Chain of caspase-8 (Q14790 385-479 limits assumed): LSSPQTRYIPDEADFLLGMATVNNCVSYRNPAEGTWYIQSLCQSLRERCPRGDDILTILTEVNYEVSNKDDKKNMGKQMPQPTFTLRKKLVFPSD
# In short: as §2
# Jurkat cells = conditions: ref Solania et al. [2019]; cited from earlier work
# COLO205 tumours = test: Caspase activity in tumour homogenates with fluorogenic substrate; format: in vivo, CD1^−/− nude mice; conditions: 24 h after treatment
# In short: (§3)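 Female CD1 nude mice bore subcutaneous hind-leg xenografts: COLO205 at 2×10⁶ cells, HT29 at 10×10⁶. At about 200 mm³, mice received conatumumab or IgG1 isotype, 1.5 mg/kg i.p. Tumours were taken 24 h later and homogenised. Homogenate (20 μg protein) was incubated with 50 μM Ac-DEVD-AMC in caspase buffer, 1 h, 37 °C. AMC (ex 360/em 460) was quantified in pmol against a free-AMC standard; N = 3.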
# HT29 tumours = test: as above; format: in vivo, CD1^−/− nude mice; conditions: 24 h after treatment
# In short: as §3
molecule,measurement,setting,value
"CN[C@@H]1C[C@H]2O[C@@](C)([C@@H]1OC)n1c3ccccc3c3c4c(c5c6ccccc6n2c5c31)C(=O)NC4 [STS, staurosporine]",AMC liberation (caspase activity),HeLa cells,1598 ± 444 pmol AMC
"Ac-3Pal-Asp-Phe(F5)-Phe-Asp-KE [Ac-ATS010-KE, reference compound]",kinact/Ki caspase-3,caspase-3 [1],46.48 ± 9.96 × 10^4.s^−1.M^−1
same,kinact/Ki C3,caspase-3 [2],1.7e+06 M⁻¹ s⁻¹
same,kinact/Ki C9,caspase-9,14000 M⁻¹ s⁻¹
same,kinact/Ki C7,caspase-7,190000 M⁻¹ s⁻¹
same,kinact/Ki C6,caspase-6,300 M⁻¹ s⁻¹
same,increase of kinact/Ki for caspase-3 over the DW3 sequence,caspase-3 [3],154 fold
same,kinact/Ki C10,caspase-10,1000 M⁻¹ s⁻¹
same,kinact/Ki C8,caspase-8,25000 M⁻¹ s⁻¹
same,protection from MegaFasL-induced apoptosis,Jurkat cells,able to protect Jurkat cells from MegaFasL-induced apoptosis
"conatumumab: apoptosis-inducing therapy (Amgen) given to tumour-bearing mice, compared with IgG1 isotype control","caspase activity, liberated AMC",COLO205 tumours,"15,119 ± 761 pmol liberated AMC"
same,"caspase activity, liberated AMC",HT29 tumours,679 ± 63 pmol liberated AMC
